Test results reported in ChEMBL document CHEMBL4513216, “Probing the Open Global Health Chemical Diversity Library for Multistage-Active Starting Points for Next-Generation Antimalarials” (ACS Infect Dis, 2020).

Experiment: Toxicity liver stage against HepG2, at 10uM
Assay type: cell-based
Design: test concentration 10 uM, cell line HepG2-A16-CD81EGFP
Details: human, HepG2-A16-CD81EGFP cells; read-out: INHIBITION
In short: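 Uninfected HepG2-A16-CD81EGFP cells, 3 × 10^3 per well, 1536-well, plated on prespotted compound at 10 μM final, parasite-free screening media added to match infected plates; puromycin 10 μM positive, DMSO 0.5% negative; run in parallel with 48 h PbLuc assay at 37 °C, 5% CO2; viability by CellTiter-Glo luminescence, normalized to controls.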

Structure (SMILES)	cytotoxicity at 10 µM [%]
CCc1ccc(C2CC(=O)Nc3c2c(=O)n(C)c2ncnn32)cc1 (stereo unspecified)	8.16
N#Cc1ncn(CCC(=O)Nc2ccc(Cl)cc2F)n1	-8.94
CN1CCN2C(=O)N(C3CCCCC3)C[C@H]2C1	-3.1
O=C(CCC(=O)Nc1nnc(C(F)(F)F)s1)NCC1CCCO1 (stereo unspecified)	4.65
CCOC(=O)C1CC2(CCCC2)N2CCC(=O)N12 (stereo unspecified)	1.53
O=C(C1CC1)N(Cc1ccc2cc[nH]c2c1)C1CC1	-2.98
Cc1nnc(SCC(=O)c2cc3c(cc2Cl)NC(=O)C3)o1	-5.28
Cc1cc(C)n(-c2cccc(C(=O)Nc3n[nH]c(C4CCCO4)n3)c2)n1 (stereo unspecified)	-4.44
COc1ccccc1C(O)Cn1cc(C(=O)NCc2ccco2)nn1 (stereo unspecified)	-6.03
O=C1COC2(CCN(C(=O)c3ccoc3)CC2)CN1Cc1cccnc1	5.29
CN(CC1CC1)c1ccc2ccc(C(=O)NC3CCCCC3)cn12	-0.567
N#CCC(=O)NCc1nnc2n1CCN(Cc1cccs1)C2	-136
O=C1NCC[C@]12CN(Cc1ccco1)C[C@H]2c1ccccc1	-139
Cc1ccc(NC(=O)Cc2cnc3n(C)c(=O)[nH]c(=O)n23)cc1	8.24
COc1ccc(C)cc1S(=O)(=O)NCC(c1cccn1C)N(C)C (stereo unspecified)	-11.9
O=S(=O)(c1cccnc1)N1CCN(CCn2ccnc2)CC1	-31.2
CC(C)CCNC(=O)c1sccc1N(C)S(=O)(=O)c1ccccc1	9.33
CN1CC2(COCCN(C(=O)c3ccco3)C2)OCC1=O (stereo unspecified)	2.33
O=C(c1cnccn1)N1CCN2C[C@H](OCc3ccccn3)C[C@H]2C1	-0.746
CCN1Cc2c(C(=O)NCC3CC3)ncn2-c2ccccc2S1(=O)=O	-12.2
O=C1CCC2(CCN(c3ncc(F)cn3)CC2)N1CCN1CCCC1	10.5
COc1cccc(NC(=O)C(C)Cn2cc(Cl)cn2)c1 (stereo unspecified)	-1.47
O=C(O)c1ccn(COc2c(Cl)cccc2Cl)n1	8.71

Structure (SMILES)	cytotoxicity at 10 µM [%]
O=C1CCC(=O)c2oc3ccc(Br)cc3c2N1	2.44
Brc1ccc2[nH]c3c(c2c1)CCCC3c1nn[nH]n1 (stereo unspecified)	4.49
CC(=O)N[C@@H]1CN(C(=O)c2cccc(C)c2)C[C@H]1O	-2.48
Cc1c(S(=O)(=O)N2CCCC2c2nnc(-c3ccsc3)o2)cnn1C (stereo unspecified)	3.04
Cc1cnc(-c2nc(NC3CC3)ncc2-c2onc(C)c2C)cn1	-27.9
Cn1nccc1C(=O)N1CCOC(Cc2ccc(Cl)cc2)C1 (stereo unspecified)	-26
CCOCC(=O)N1C[C@@H]2CC[C@H](Oc3ccccc3)[C@@H]2C1	-16.1
Cc1nc(Nc2cnccn2)cc(C2CCCN(C(C)C)C2)n1 (stereo unspecified)	-9.03
O=S(=O)(c1ccc2c(c1)CCC2)N1CCCC(Cn2cncn2)C1 (stereo unspecified)	4.19
CC(SCCC(=O)NC(N)=O)c1ccccc1F (stereo unspecified)	5.87
O=C(CCNC(=O)C1=Cc2ccccc2OC1)NCc1ccncc1	5.6
C[S+]([O-])CCNC(=O)N1CCN(c2cc(F)ccc2F)CC1 (stereo unspecified)	-13.4
CC1COCCN1C(=O)Cc1cc(Cl)c2c(c1)OCCCO2 (stereo unspecified)	-1.43
CCc1[nH]nc(NC(=O)c2cc[nH]n2)c1C	-3.98
O=S(=O)(Cc1ccccc1)c1nnc(N2CCOCC2)s1	-4.65
Cc1oncc1NS(=O)(=O)c1c[nH]c2ncccc12	-7.49
CS(=O)(=O)N1CCC(Oc2ccc(C#N)cc2)CC1	-8.97
O=C(CN1CCN(c2ccnc3c(F)ccc(F)c23)CC1)N1CCCC1	17.4
O=C(CCc1cccnc1)Nc1ccc(OCC2CCOCC2)cc1	-6.01
CCOCC(=O)N(Cc1ccco1)c1ccc(OC)c(F)c1	-2.75
COc1cc(CSc2nnc(N)n2C2CC2)ccc1SC	-6.09
COc1ccc(C(=O)NCCN(C)C)c(I)c1	-1.93
Cc1ccc(Cc2sc(NC(=O)C(C)S(C)(=O)=O)nc2C)cc1 (stereo unspecified)	13.1

Structure (SMILES)	cytotoxicity at 10 µM [%]
CC(C(=O)N1CCc2sccc2C1)N1CCC(N2CCCC2)CC1 (stereo unspecified)	10.9
CCc1nccn1CC(=O)Nc1cccc(C(=O)N(C)C)c1	-6.77
Cc1noc(C)c1CNS(=O)(=O)N(C)Cc1ccc(Cl)cc1	11.2
NC(=O)NC(=O)CNc1cccc(C(=O)c2ccccc2)c1	7.95
CC(C)c1noc(CS(=O)(=O)CC(=O)NCC(F)(F)F)n1	7.62
CCc1ccc(C(=O)NC2CCN(c3cnn(C)c3)C2=O)o1 (stereo unspecified)	-6.13
Cc1ccc(C(=O)N2CCN(CCCSCC#N)CC2)o1	-11.1
CCN(C(c1cccnc1)c1ccc2c(c1)CCO2)S(C)(=O)=O (stereo unspecified)	-8.28
Cc1cnn(CC2CCCN2C(=O)CCc2c(C)noc2Cl)c1 (stereo unspecified)	-8.31
Cc1cccc(CNCc2c(C(C)C)nn(C)c2N2CCOCC2)n1	-9.4
O=C(c1ncccn1)N1C[C@H]2CCC[C@@]2(COCC2CCOCC2)C1	-1.11
CC(CN1CCC(CCO)CC1)n1cnc2ccccc21 (stereo unspecified)	5.34
CCc1cccc(NC(=O)CCN2CC=C(c3cnn(C)c3)CC2)c1	1.2
COc1cccc(CC(C)NCC(=O)Nc2ccccc2C)c1 (stereo unspecified)	-1.62
COc1ncccc1CN1CCN(c2noc(C(C)C)n2)CC1	10.5
N[C@@H]1CC[C@H](C(=O)NCc2ccc3nonc3c2)C1	-5.35
CCC(C(=O)NCC1=CCCN(C)C1)c1ccccc1 (stereo unspecified)	-2.65
O=C(N1CCOCC(O)C1)C1(c2ccc(Cl)cc2)CCC1 (stereo unspecified)	-4.24
CN(Cc1cnc(C(C)(C)C)nc1)Cc1nc2ccc(F)cc2[nH]1	-12.3
CCCN1CCCn2nc(CNC(=O)CC(C)n3ccnc3C)cc2C1 (stereo unspecified)	-9.4
COCCN1CCN(C(=O)c2cc(C(C)C)on2)[C@H]2CS(=O)(=O)C[C@H]21	-12
C[C@@H]1CN(C2(C(=O)N3CCCCCC3)Cc3ccccc3C2)C[C@H](C)O1	-2.04
Cc1ccccc1Oc1ncccc1CNS(C)(=O)=O	-22.1

Structure (SMILES)	cytotoxicity at 10 µM [%]
Cc1ccc(C)c(C(C(=O)O)N2CCCN(Cc3ccccn3)CC2)c1 (stereo unspecified)	-15.6
c1cn(Cc2nnc(C3CCN(c4nccs4)CC3)n2C2CC2)cn1	-7.6
Cc1ccc(F)cc1C(=O)N1C[C@@H](CN2CCOCC2)[C@@H](CO)C1	-6.2
CN1N=C(C(=O)N2CCCC(CCc3c(F)cccc3F)C2)CCC1=O (stereo unspecified)	-7.41
CCC(=O)N1CCC(O)(c2ncc(OC)nc2OC)CC1	3.03
N#Cc1cccc(OCCN2CCOC(Cn3cccn3)C2)c1 (stereo unspecified)	-1.3
Cc1ccc(-c2nc(CNC3CCc4ncnn4C3)no2)cc1 (stereo unspecified)	-1.43
O=C(CCNc1ncccn1)N1CCC(Nc2cccnn2)CC1	-12.9
Cc1cnn(-c2ccc(C(=O)N3CCCC(n4ccnc4C)C3)cc2)c1 (stereo unspecified)	-9.99
CC(=O)N(Cc1ncc(C(C)C)o1)C1CCN(Cc2ccno2)C1 (stereo unspecified)	-11.1
Cc1ccc(CCNC(=O)Nc2cc(C(F)(F)F)c[nH]c2=O)o1	-11.9
Cc1nc2n(n1)CC(NCc1nc(-c3ccccn3)no1)CC2 (stereo unspecified)	-12.4
O=C(c1ccc2c(c1)COC2)N1CCCC(n2cncn2)C1 (stereo unspecified)	-20.6
Cc1ccc(N2CCCN(C(=O)CC3C=CCC3)CC2)nn1 (stereo unspecified)	-9.2
Cc1csc(NC(=O)CN2CCCC(Cn3nc(C)nc3C)C2)n1 (stereo unspecified)	-3.95
CC(C)(C)c1cccc(OCC(=O)NS(=O)(=O)c2cccnc2)c1	-12.5
Cn1cc(Cl)cc1C(=O)N1CCCN(Cc2nccn2C)CC1	-6.04
Cc1cc(NC(=O)CN2CCc3cnc(C(C)C)nc3C2)on1	-12.1
Cn1c(CNCC2CCCN2c2cccnn2)nc2ccccc21 (stereo unspecified)	-18.2
CN(C)c1ccc(C(=O)N2CCCC(n3cncn3)C2)nn1 (stereo unspecified)	0.47
COc1cc(Cl)ccc1CNC(=O)N1CCC(n2cncn2)CC1	-0.861
CN1CCC/C1=N\S(=O)(=O)c1ccc(NC(=O)c2ccc(Cl)s2)cc1	1.55
Cc1cc(N2CCC(C(=O)NC3CC3)CC2)nc(-c2ccncc2)n1	-17

Structure (SMILES)	cytotoxicity at 10 µM [%]
CN(C)c1ccc(C(=O)N2CCN(Cc3cscn3)CC2)cn1	-4.57
Cc1nc(CNC(=O)Cn2nc(-c3ccc(F)cc3)oc2=O)cs1	1.12
CCOc1ccnc(N2CCN(C(=O)c3cccnc3O)CC2)n1	-6.51
CC(=O)Nc1nc(C(=O)N2CCCC2c2noc(C)n2)cs1 (stereo unspecified)	-9.55
O=C(c1cnc(-c2cccs2)s1)N1CCCC(n2cccn2)C1 (stereo unspecified)	-10.8
O=S(=O)(NCCN1CCCCC1Cn1cncn1)c1ccccc1 (stereo unspecified)	-9.12
CC(NC(=O)NCCOc1ccc(F)c(F)c1)c1nncn1C (stereo unspecified)	-0.192
O=C1CC2(CCCNC2)C(=O)N1Cc1cccc(F)c1 (stereo unspecified)	3.56
Cn1cc(CN2CCOC(c3cccc(-c4cncnc4)n3)C2)cn1 (stereo unspecified)	4.74
COc1cc(N2CCC3(CC2)CC(N2CCOCC2)C3)ncn1	-6.81
CCn1nnc2c1C(COC)CN(Cc1cccs1)C2 (stereo unspecified)	-16.5
CNC(=O)CC1CC2(CCN(Cc3nccs3)CC2)c2ccccc21 (stereo unspecified)	-15
CCCS(=O)(=O)N1CCC2(CC1)CN(c1ccccn1)CCO2	6.66
COCCN1C[C@@H]2CN(Cc3ccc(F)cc3)C[C@@H]2C1=O	-0.744
CCS(=O)(=O)N1CCO[C@H]2[C@H](OCCCn3cccn3)CC[C@@H]21	-5.04
CNC(=O)[C@@H](C1CCCCC1)N1CCC[C@H]1C(=O)NCCN1CCCC1	-4.31
CS(=O)(=O)N1CCOCC2(CN(Cc3ccsc3)CCO2)C1 (stereo unspecified)	-11.7
O=C1CCC2(CCCN(C(=O)Cc3cccnc3)C2)N1 (stereo unspecified)	6.88
O=C(c1cccc(Cl)c1)N1CCCC2(CCCNC2)C1 (stereo unspecified)	-152
